Hsp70 act: transcriptional activators of Hsp70. HeLa Hsp70 promoter luciferase reporter, luminescence; scaled: vehicle 0, proteasome-inhibitor control 100%. activation, % at 10 µM. 200,000 compounds, 0.04% hits. AID 1203;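 active = activation above the mean across all tested compounds plus 3 SD, cutoff set per campaign, cut at about 5.5% in these data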
T cruzi inh: blocks replication of Trypanosoma cruzi | AID 1885 | inhibition, % (concentration not given with the values) | 300,000 compounds, 1.4% hits | T. cruzi beta-gal in NIH3T3, luminescence, 90 h;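 active = mean inhibition across valid replicates above about 55%, limit read from the data; inconclusive = mean below that limit but half or more replicates reach it; inactive = mean below it, under half of replicates reach it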;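 also: signal also drops with host cell toxicity which is not excluded here; higher percent means less beta-gal luminescence so fewer parasites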
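Read-out: Parasite load inhibition, % | Test system: Mouse NIH/3T3 fibroblasts infected with β-gal-expressing T. cruzi Tulahuen C4 | Amount: 5,000 cells/well | Medium: DMEM, 2% fetal bovine serum | Signal: GalScreen β-gal luminescence, detergent lysis, 60 min | Timing: 3 h attach, ≥90 h co-culture | Also added: Tulahuen C4 trypomastigotes, 5000/well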
L major viab: Leishmania major promastigote growth inhibition | AID 1063 | Leishmania major promastigotes, resazurin fluorescence viability | 200,000 compounds, 9% hits | inhibition, % at 10 µM; in the data active = inhibition above about 50%;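 also: promastigotes grown with compound for 44 hours at 28 °C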
HSF-1 act: increases HSF-1 driven luciferase reporter signal. NIH3T3-HGL HSF-1 luciferase reporter, MG132, 8 h; 100% = twice DMSO control signal. activation, % at 9 µM. 300,000 compounds, 1.7% hits;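 active = mean replicate activation of at least 50% with a set share of replicates each reaching 50%; inconclusive = only one of those two conditions met; inactive = mean below 50% and too few replicates reaching it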
HSF1 inhib: HSF1 inhibition; NIH3T3-HGL HSE-luciferase, MG132-induced, luminescence 8 h; hits give low values; activity change, negative = inhibition, % at 7.5 µM (by protocol); 300,000 compounds, 0.77% hits; AID 2098;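 active = more than half of replicate wells show activity change below -50%, luminescence cut by over half; inconclusive = some wells, but at most half, below -50%; inactive = no replicate well below -50%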;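 also: luciferase reports HSF-1 transcriptional activity via heat shock element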
Hits are given with their value; – = inactive; ? = inconclusive; · = no result given. Many of the other results were omitted from the sample, so hits are more common in it than they were.

SMILES	Hsp70 act	T cruzi inh	L major viab	HSF-1 act	HSF1 inhib
CCc1ccc(NC(=O)CSC2=C(C#N)C(c3ccc4c(c3)OCO4)CC(=O)N2)cc1 (configuration not stated)	–	–	–	64	–
CN(C)c1ccc(N=C/C=C2/N(C)c3ccccc3C2(C)C)cc1	–	–	90.3	–	–
CCn1c(C)cs/c1=N\S(=O)(=O)c1ccccc1	·	–	·	–	–
O=C(CN1C(=O)NC2(CCCC2)C1=O)N1CCN(c2ccccc2O)CC1	·	–	·	–	–
COc1cccc(OCc2nc3ccccc3[nH]2)c1	–	–	–	–	–
O=C(Nc1ccncc1)c1cc(S(=O)(=O)N2CCN(c3ccccc3)CC2)ccc1Cl	·	61.2	·	–	–
COc1ccc(C(C)=O)cc1CSc1nnnn1-c1ccc(O)cc1	·	–	·	–	–
CCOCCCNC(=S)N1CCCC(c2nc3ccc(C)cc3[nH]2)C1 (configuration not stated)	–	–	–	–	–
O=C(Cn1nnc(-c2ccccc2)n1)Nc1cccc(S(=O)(=O)N2CCOCC2)c1	·	–	·	–	–
N/C(=N\OC(=O)COc1ccc(Cl)cc1)c1cccnc1	–	–	–	–	–
O=C(NNc1c2ccccc2nc2ccccc12)c1cccc(O)c1	–	–	90	–	–
O=S(=O)(c1ccccc1)c1nc(-c2cccs2)oc1NCC1CCCO1 (configuration not stated)	–	–	86	–	–
CN(C)c1ccc(C(=O)c2ccccc2)cc1	–	–	–	–	–
COc1cc(OC)c(OC)cc1/C=N/NC(=S)NCC1CCCO1 (configuration not stated)	–	–	–	–	-70
Cc1nc(N/N=C/c2ccccn2)sc1C	–	·	–	·	·
COc1ccccc1OCc1nnc(SCC(=O)Nc2nnc(C3CC3)s2)n1C	·	–	·	–	–
CN1CCN(c2ccc(NC(=O)CN3CCOCC3)cc2F)CC1	–	–	–	–	–
N=c1occ(C(=O)c2cc(F)ccc2O)cc1C(=O)NC1CCCCC1	–	–	70	–	–
CN(C)Cc1c(O)ccc2c(=O)c(-c3ccccc3Cl)c(C(F)(F)F)oc12	·	–	·	–	–
CCN(CC)C(=O)Cn1nnc(-c2ccc(S(C)(=O)=O)cc2)n1	–	–	–	–	–
O=C(O)COc1ccccc1/C=N/NC(=O)c1ccc2c(c1)OCCO2	·	–	·	–	-60
CCc1ccc(NC(=O)C2CCC(CNC(=O)[C@@H]3Cc4ccccc4CN3)CC2)cc1 (some centres not stated)	·	–	·	–	-66.3
COc1ccccc1NS(=O)(=O)/C=C/c1ccccc1	–	–	–	–	–
COC(=O)c1c(NC(=O)COc2ccc(Cl)cc2)sc2c1CC(C)(C)NC2(C)C	·	65.4	·	–	–
COC(=O)c1ccccc1NC(=O)CN1CCN(C23CC4CC(CC(C4)C2)C3)CC1	–	–	86.0	–	–
SMILES	Hsp70 act	T cruzi inh	L major viab	HSF-1 act	HSF1 inhib
COc1ccc(S(=O)(=O)NCc2ccc(C(=O)N3CCc4ccccc4C3)cc2)cc1	–	–	–	–	–
O=C(Cn1c(=O)oc2cc(S(=O)(=O)N3CCCC3)ccc21)N1CCN(C2CCCCC2)CC1	–	–	85	–	–
O=C(Nc1ccc(Br)cc1)c1ccc(Br)c(S(=O)(=O)Nc2cccnc2)c1	–	–	72.7	–	–
O=C(Nc1ccc([N+](=O)[O-])cc1)c1cc(-c2ccccn2)nc2c(Cl)cccc12	–	–	–	–	–
Cc1cccc2nc(CSc3nc4ccccc4o3)cn12	–	–	64	–	–
CCc1ccc(-c2nc(CN3CCCC(C(=O)O)C3)c(C)o2)cc1 (configuration not stated)	–	–	–	–	–
Cc1cccc(NC(=O)/C(C#N)=C/c2cn(CC(=O)NCc3ccco3)c3ccccc23)c1C	–	–	–	61	–
COc1ccc(C(CCNCc2ccc(OC(C)C)cc2)C(C)C)cc1 (configuration not stated)	·	–	·	–	–
O=C(Nc1cccc(NC(=O)c2sc3ccccc3c2Cl)c1)c1ccco1	–	–	81	–	–
CCn1c2ccccc2c2cc(NC(=O)N3CCOCC3)ccc21	–	–	–	?	–
O=C(N/N=C/c1cc(Br)cc(Cl)c1O)c1ccc2c(c1)OCO2	·	–	·	–	–
CCCC(C(=O)NC1CCCC1)N(Cc1ccc(F)cc1)C(=O)c1snc(C(N)=O)c1N (configuration not stated)	·	–	·	–	–
C=C(C)COc1ccc2c(CC)cc(=O)oc2c1C	–	–	61.7	–	–
Cc1ccnc2nc(C(=O)OCC(=O)c3c[nH]c4ccccc34)nn12	·	–	·	–	–
O=C(Cn1cnc([N+](=O)[O-])c1)NC1CCCC1	–	–	–	–	–
CCNc1ccc(S(=O)(=O)N(C)C)cc1NCC(=O)Nc1ccccc1F	–	–	–	–	–
CCc1ccc(-c2nc(CN3CCC(C(=O)N4CCN(c5ccccc5)CC4)CC3)c(C)o2)cc1	–	–	82	–	–
FC(F)(F)c1cccc(Cn2nnnc2-c2cc(Cl)cc(Cl)c2)c1	–	–	–	?	–
C[n+]1cnc(-c2ccccc2)cc1-c1ccccc1	–	–	–	–	–
CCC1CCCCN1S(=O)(=O)c1ccc(NC(=O)c2nc(S(C)(=O)=O)ncc2Cl)cc1 (configuration not stated)	·	–	·	–	-84
O=C(N/N=C/c1ccc(O)cc1O)/C(=C/c1ccccc1)CCO	–	–	98	–	–
Cc1cc(NCc2ccccc2)n2ncc(-c3ccccc3)c2n1	·	–	·	80	–
Cc1cccc2cc(CN(CCN(C)C)C(=S)Nc3ccccc3)c(=O)[nH]c12	–	–	78.5	–	–
O=C1CN(c2nc(-c3cccs3)nc3sc4c(c23)CCCC4)CCN1	–	–	76	–	–
COc1ccccc1NC(=O)COc1ccc(Br)cc1CNCCCN1CCOCC1	–	–	77.3	–	–
SMILES	Hsp70 act	T cruzi inh	L major viab	HSF-1 act	HSF1 inhib
CC1(C)Cc2c(C#N)c(SCCOc3ccccc3)nc(N3CCOCC3)c2CO1	–	69	–	–	–
COc1ccc(C2NC(=S)NC3=C2CCCC3=C2SCCS2)cc1 (configuration not stated)	–	–	–	–	-56
CCN(CC(=O)Nc1ccccc1C(F)(F)F)C(=O)CSCc1ccc(C)cc1	·	–	·	–	–
CC1=C(C(=O)Nc2cc(C(=O)NCCCOC(C)C)ccc2C)SCCO1	·	–	·	–	–
N#CC(C(=O)OC1CCCCC1)c1nc2ccccc2nc1N1CCCCC1 (configuration not stated)	–	66.7	54.0	–	–
COCCn1c(N/N=C(C)/C=C/c2ccccc2)nc2c1c(=O)[nH]c(=O)n2C	–	–	–	–	–
O=C(/C=C/c1cccnc1)c1ccc(NC(=O)c2cccc(Br)c2)cc1	–	–	99.1	–	–
Cc1ccc(NS(=O)(=O)c2ccc3c(c2)NC(=O)CCS3)c(Br)c1	·	–	·	–	–
COc1ccc(Cc2nnc(NC(=O)c3ccc(F)cc3)s2)cc1OC	·	–	·	–	–
